The text below walks through data of ChEMBL document CHEMBL1122752, “Nucleosides. 129. Synthesis of antiviral nucleosides: 5-alkenyl-1-(2-deoxy-2-fluoro-beta-D-arabinofuranosyl)uracils” (J Med Chem, 1984).

A short description of series [1]: Cytotoxicity expressed as ID50 which is the concentration required for 50% growth inhibition of normal human lymphocytes. Particulars: read-out: ID50 (the source's name). The procedure, abridged:
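Normal human lymphoblasts stimulated with PHA; drug concentration causing 50% inhibition of replication (ID50) determined; values are means of three separate experiments run in parallel.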

In series [2] the test system is Vero. In words: In vitro antiviral activity was determined by plaque-reduction assay in HSV-1(strain 2931) infected Vero cell monolayers. The conditions noted are these: Chlorocebus sabaeus, read-out: ED50 (the source's name). In kind it is functional. The procedure, abridged:
(§1)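 Vero cell monolayers infected with about 20–30 pfu per well (HSV-1 strain 2931 or HSV-2 strain G), 2 h incubation, then overlaid with maintenance medium containing various drug concentrations. Plaques counted after 2 days of development. ED50 (50% plaque reduction) calculated by linear regression. Values are the mean of three separate experiments run in parallel.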

In series [3] the test system is Vero. The series is described as follows: In vitro antiviral activity was determined by plaque-reduction assay in HSV-2 (strain G) infected Vero cell monolayers. In kind it is functional. The conditions noted are these: Chlorocebus sabaeus, read-out: ED50 (the source's name). The essentials:
as §1
(In general: In a plaque reduction assay, fewer plaques than in the control indicate reduced infectivity or spread.)

As to `O=c1[nH]c(=O)n([C@@H]2O[C@H](CO)[C@@H](O)[C@@H]2F)cc1/C=C/I`, in series [1], the GI50 was above 100 µM. The EC50 with Vero [2] was found to be 1.1 µM; in the series on Vero [3] it was 17.3 µM.

Take `Nc1nc(=O)n([C@@H]2O[C@H](CO)[C@@H](O)[C@H]2F)cc1I`: in series [1], the GI50 turned out to be 8.6 µM. Also, the results for the EC50 in the series on Vero [2] and in the series on Vero [3] were 0.024 µM and 0.014 µM, respectively.

As to `CCc1cn([C@H]2O[C@@H](CO)[C@H](O)[C@@H]2F)c(=O)[nH]c1=O`, in series [1], the GI50 is above 100 µM. The EC50 with Vero [2] amounted to 0.24 µM; in the series on Vero [3], 0.65 µM.

For `O=c1[nH]c(=O)n([C@H]2O[C@@H](CO)[C@H](O)[C@@H]2F)cc1/C=C/Br`, the GI50 in series [1] is above 100 µM. Besides, the figures for the EC50 with Vero [2] and in the series on Vero [3] were 0.4 µM and 13.9 µM, respectively.

Turning to `O=c1[nH]c(=O)n([C@@H]2O[C@H](CO)[C@@H](O)[C@@H]2F)cc1/C=C/Cl`, the GI50 in series [1] is above 100 µM. For the same compound, the results for the EC50 in the series with Vero [2] and in the series on Vero [3] were 0.54 µM and 6.9 µM, respectively.

`C=Cc1cn([C@@H]2O[C@H](CO)[C@@H](O)[C@H]2F)c(=O)[nH]c1=O`: the GI50 in series [1] was above 100 µM. In addition, the EC50 came to 0.16 µM with Vero [2] and 0.69 µM in the series on Vero [3].

With `O=c1[nH]c(=O)n([C@H]2C[C@H](O)[C@@H](CO)O2)cc1/C=C/Br` [BRIVUDINE], the EC50 in the series on Vero [2] amounted to 0.07 µM; with Vero [3], 13 µM.
